Consider five compounds from ChEMBL document CHEMBL1151991, “Cytotoxic guanidine alkaloids from Pterogyne nitens” (J Nat Prod, 2009).

≈ marks a conversion by molar mass, not a printed value.

Format in all cases: functional, cell-based
One assay deals with HL-60. Put plainly: Cytotoxicity against human HL60 cells after 3 days by MTT assay. Conditions: HL-60, 72 h. In short, it runs like this: (§1)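 Cells kept in RPMI-1640 with 10% fetal calf serum, 2 mM glutamine, streptomycin and penicillin at 37 °C, 5% CO2. Seeded at 10^5 cells/well (adherent) or 0.3 × 10^6 cells/well (suspension). […] Medium then replaced by 0.5 mg/mL MTT for 3 h, formazan dissolved in DMSO, absorbance read. IC50 by modified NCI protocol.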

The subject of another assay is HCT-8. Put plainly: Cytotoxicity against human HCT8 cells after 3 days by MTT assay. The note with it: HCT-8, 72 h. In short, it runs like this: as §1
On the technique in general: Formazan colour is commonly taken as a measure of viable cells.

Another assay has as its system MDA-MB-435. Put plainly: Cytotoxicity against human MDA-MB-435 cells after 3 days by MTT assay. Conditions: MDA-MB-435, 72 h. The method, boiled down:
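Seeded at 10^5 cells/well (adherent) or 0.3 × 10^6 cells/well (suspension). Medium then replaced by 0.5 mg/mL MTT for 3 h, formazan dissolved in DMSO, absorbance read. IC50 by modified NCI protocol.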

A further assay concerns SF-295. Put plainly: Cytotoxicity against human SF295 cells after 3 days by MTT assay. The note with it: SF-295, 72 h. The method, boiled down:
as §1

What is called IC50 is the concentration that inhibits the measured activity by half. Read a high IC50 as weaker potency. On to `CC(C)=CCN=C(N)N` [GALEGINE], for which the IC50 in the assay with HL-60, with HCT-8, with MDA-MB-435 and in the assay on SF-295 was more than 5 µg/mL throughout.
For the compound `CC(C)=CCC/C(C)=C/CN=C(N)N` [NITENSIDINE D], the half-inhibitory concentration (IC50) in the assay with HL-60, in the assay with HCT-8, in the assay on MDA-MB-435 and in the assay on SF-295 was more than 5 µg/mL in each case.
Consider `CC(C)=CCNC(=N)NCC=C(C)C` [PTEROGYNIDINE], for which the IC50 in the assay with HL-60, in the assay on HCT-8, in the assay on MDA-MB-435 and with SF-295 was more than 5 µg/mL each time.
With `CC(C)=C/C=C/C1(C)CCN=C(N)N1` (stereo not given) [NITENSIDINE E], the IC50 with HL-60 was 3.6 µg/mL (≈ 18.6 µM); in the assay on HCT-8, more than 5 µg/mL; in the assay with MDA-MB-435 it was more than 5 µg/mL; in the assay on SF-295 it was 4.9 µg/mL (≈ 25.3 µM).
Regarding `CC(C)=CCN(CC=C(C)C)C(=N)N` [PTEROGYNINE], the IC50 in the assay on HL-60, in the assay with HCT-8, in the assay on MDA-MB-435 and in the assay on SF-295 was more than 5 µg/mL each time.
